Bioassay records from PubChem BioAssay.
Hits are enriched below; roughly 4.5% of the tested compounds scored in any of these assays.
OX1R antag-1 = blocks the human orexin 1 receptor; O43613; OX1R-expressing cells, FRET antagonist read-out; inhibition, % at 6.6 µM; 330,000 tested, 1.8% active; AID 485270; in the data active = inhibition mostly above about 38%, no sharp cut-off; inactive = mostly below about 40%;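 note: 0% = agonist challenge alone and 100% = reference antagonist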
TAAR1 antag = human TAAR1 antagonism | 360,000 tested, 1.5% active | inhibition, % at 3 µM | Q96RJ0 | CHO RD-HGA16 TAAR1, Fluo-8 calcium fluorescence, antagonist;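 active = inhibition above a per-plate cutoff, the mean inhibition of test compounds on that plate plus 3 SD, cut at about 49% in these data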;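 note: 0% = DMSO plus EC80 beta-PEA response and 100% = DMSO alone without agonist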
Target sequence (Q96RJ0 whole entry, looked up): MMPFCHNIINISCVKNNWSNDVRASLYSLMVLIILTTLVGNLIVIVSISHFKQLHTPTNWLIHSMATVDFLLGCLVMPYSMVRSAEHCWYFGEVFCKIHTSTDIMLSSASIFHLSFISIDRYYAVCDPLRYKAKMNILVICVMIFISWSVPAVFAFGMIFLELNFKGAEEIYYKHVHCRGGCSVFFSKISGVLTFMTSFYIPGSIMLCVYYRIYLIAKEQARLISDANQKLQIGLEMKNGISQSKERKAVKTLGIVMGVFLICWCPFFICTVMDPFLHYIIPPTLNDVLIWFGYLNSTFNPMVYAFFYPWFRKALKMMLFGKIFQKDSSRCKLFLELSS
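Test system – hTAAR1-expressing CHO RD-HGA16 cells, Gα16-coupled · Reagent – β-PEA at EC80 concentration, post-compound challenge · Compound dosing – 3 µM, single point · Timing – 140 s kinetic read after compound, 140 s after agonist · Detection – Fluo-8 intracellular calcium dye fluorescence, real-time kinetic reads · Control set – DMSO and EC80 PEA controls · Repeats – n of 1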
GPR7 antag = human neuropeptides B/W receptor 1 antagonism. P48145. 290,000 tested, 1.1% active. GPR7-expressing cells, fluorescence antagonist assay. inhibition, % at 4.4 µM; in the data active = inhibition above about 16%, passing the limit was not always enough;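 note: cells stimulated with the agonist NPW; 0% = agonist with vehicle and 100% = vehicle without agonist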
Target sequence (P48145 whole entry, looked up): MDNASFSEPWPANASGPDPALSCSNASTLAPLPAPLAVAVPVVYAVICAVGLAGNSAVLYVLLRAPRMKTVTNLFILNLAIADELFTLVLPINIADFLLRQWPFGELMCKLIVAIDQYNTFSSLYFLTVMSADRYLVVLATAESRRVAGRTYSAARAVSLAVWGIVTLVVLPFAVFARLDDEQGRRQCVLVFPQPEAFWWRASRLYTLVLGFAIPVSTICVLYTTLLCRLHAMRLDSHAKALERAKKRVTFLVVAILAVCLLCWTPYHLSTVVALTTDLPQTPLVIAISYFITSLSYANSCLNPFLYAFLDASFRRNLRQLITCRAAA
CHO parental Ca = signal in parental CHO cells, OX1R antagonist counter-screen; parental CHO-K1, ATP-induced calcium, Fluo-8 fluorescence; inhibition, % at 5.6 µM; 330,000 tested, 0.63% active; AID 463079;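 active = inhibition above that plate's mean sample inhibition plus 3 SD, cut at about 26% in these data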;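 note: 0% = ATP-challenged DMSO wells and 100% = DMSO wells without ATP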
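Test system: untransfected parental CHO cell line; also added: ATP stimulus; dosing: 5.6 µM, single dose; signal: calcium-sensitive Fluo-8 fluorescence; measure: percent inhibition of ATP-evoked calcium rise, normalized to controls; benchmarks: low control ATP plus DMSO, high control DMSO only; replication: one well per compound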
OX1R antag-2 = blocks the human orexin 1 receptor; inhibition, % at 5 µM; 330,000 tested, 0.43% active; AID 434989; CHO/OX1R cells, Fluo-8 calcium fluorescence, orexin A; O43613;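 active = inhibition above its plate's threshold, mean inhibition of all tested compounds on the plate plus 3 SD, cut at about 37% in these data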;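 note: 0% = orexin A challenge wells and 100% = SB-334867-A antagonist wells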
TAAR1 agonist = agonists of human TAAR1. CHO RD-HGA16 TAAR1, Fluo-8 calcium fluorescence; vehicle wells 0%, saturating PEA agonist 100%. activation, % at 3 µM. 360,000 tested, 0.99% active. AID 624467;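 active = activation above the mean activation of all test compounds in the run plus 3 SD, cut at about 38% in these data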
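Test system: RD-HGA16 (CHO) cells co-expressing Gα16 and hTAAR1 / Benchmarks: DMSO vehicle as 0%, PEA at EC100 as 100% / Repeats: no replicates (n 1) / Measure: % activation from peak over basal fluorescence ratio, DMSO-to-PEA scaled / Timing: 17-24 h plating, Fluo-8 75 min 37 °C, 30 min RT / Technique: kinetic Fluo-8 calcium fluorescence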
GPR7 antag cf = human GPR7 antagonism, confirmation assay | shares compounds with GPR7 antag | GPR7-expressing cells, calcium fluorescence antagonist mode | inhibition, % at 4.4 µM | 2,400 tested, 52% active | AID 1952; in the data active = inhibition above about 24%;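 note: stimulated with the GPR7 agonist NPW; 0% = agonist plus vehicle and 100% = vehicle alone without agonist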
MCHR1 antag = counter-screen for GPR7 antagonists: antagonists of human MCHR1. MCHR1-expressing cells, fluorescence antagonist assay. 2,400 tested, 62% active. inhibition, % at 4.4 µM. shares compounds with GPR7 antag; in the data active = inhibition above about 22%;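 note: 0% = vehicle with agonist and 100% = vehicle without agonist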
Active calls of the source: *; / = no result shown.

SMILES | OX1R antag-1 | TAAR1 antag | GPR7 antag | CHO parental Ca | OX1R antag-2 | TAAR1 agonist | GPR7 antag cf | MCHR1 antag
O=C(/C=C/c1ccc([N+](=O)[O-])s1)N1CCN(c2ccccc2)CC1 | 5 | -12 | 26* | -4 | 5 | -2 | 6 | 5
CCOc1ccc(C2CC(c3ccccc3C)n3ncnc3N2)cc1 (stereo unspecified) | 26 | -9 | 37* | -4 | -18 | 3 | 22 | 24*
O=C(c1ccc(F)cc1)N(NC(=O)C(O)(c1ccccc1)c1ccccc1)c1ccccc1 | 5 | 1 | 37* | -15 | -25 | 5 | 46* | 31*
CC#CCN(CC#CC)S(=O)(=O)c1ccc(-n2cnnn2)c(OC)c1 | 8 | 8 | 24* | -7 | -7 | -2 | 11 | 5
CCc1ccc(CN(C)C(=O)c2cc(COc3cccc4cnccc34)on2)cc1 | 35 | 51* | 38* | 67* | 51* | 2 | 23 | 46*
CCCCN(CC)C(=O)CSc1nc2n[nH]c(C)c2c(=N)n1-c1cccc(C)c1 | 34 | -3 | -12 | -25 | -26 | 7 | / | /
Cc1[nH]c(C)c(S(=O)(=O)Nc2cccc(Cl)c2C)c1C(=O)N1CCCC1 | 20 | 6 | -12 | -10 | -7 | 9 | / | /
O=C(COc1cccc(C(F)(F)F)c1)NNC(=O)c1ccc(=O)[nH]c1 | 3 | -3 | / | 0 | -4 | 5 | / | /
CC1CCN(c2nc(CN3CCCCC3)nc3scc(-c4ccccc4)c23)CC1 | 11 | -12 | 23* | -17 | -26 | 13 | 32* | 32*
CCc1nc(C)cn1S(=O)(=O)c1cc(C)c(OC)cc1C | 8 | -6 | 4 | -5 | -11 | 0 | / | /
O=C(C(=O)N1CCC(CNS(=O)(=O)c2ccc(F)c(F)c2)CC1)c1cc2ccccc2o1 | / | -1 | / | / | / | 3 | / | /
CC(=O)c1cn(CCOc2cc(C)ccc2C)c2ccccc12 | 45 | 27 | 29* | 33* | 7 | 3 | 47* | 68*
O=c1cc2c(nn1Cc1ccc(F)cc1)-c1ccccc1CC2 | 5 | 12 | 35* | -2 | -22 | 9 | 1 | 11
O=C(N[C@H](C(=O)N1CCC[C@H]1C(=O)NC1CCCC1)C1CCCCC1)c1ccco1 | / | -17 | / | / | / | 1 | / | /
CCc1cc(=O)oc2c3c(cc(OCC(=O)NCc4ccco4)c12)OC(C)(C)CC3 | 10 | / | 41* | 5 | -29 | / | 15 | 32*
Cc1nn(Cc2ccc(Cl)cc2Cl)c(C)c1NC(=O)c1sc2ccccc2c1Cl | 15 | -7 | -11 | 3 | -20 | 4 | / | /
C=CCNc1ccc2c(c1)OC[C@H](Cc1ccccc1)NS2(=O)=O | / | -26 | / | / | / | 3 | / | /
Cc1ccc(S(=O)(=O)NCc2ccc(/C=C(/C#N)C(=O)NCc3ccccc3)o2)cc1 | 12 | 7 | 24* | -31 | -13 | -1 | 50* | 58*
Cc1c(O)ccoc1=O | 14 | 2 | 21* | -9 | -2 | 0 | -1 | -6
CC(C)[C@H](NC(=O)c1ccco1)C(=O)OCC(=O)c1ccc(Br)s1 | 3 | -27 | / | -20 | -30 | 2 | / | /
COc1cc(/C=C2\SC(=S)N(CCC(=O)Nc3ccccn3)C2=O)cc(OC)c1OC | 10 | 44 | -16 | -25 | -37 | 13 | / | /
CC(C)CN1CCCC(N2CCN(c3cccc(Cl)c3)CC2)C1 (stereo unspecified) | 7 | -2 | 27* | 4 | -42 | 0 | -6 | 0
COC(=O)C1=C(C)N(Cc2ccccc2)C(=NCCCCO)N[C@H]1c1cccc(C(F)(F)F)c1 | 6 | -6 | / | 2 | -11 | 9 | / | /
O=S(=O)(c1cccs1)N1CCN(Cc2cccc(F)c2)CC1 | 18 | -7 | 30* | -11 | -15 | -2 | 9 | 14
O=C(O)CCn1c2ccccc2c2nc3ccccc3nc21 | 49* | 5 | 28* | -4 | -8 | 7 | 10 | 2
SMILES | OX1R antag-1 | TAAR1 antag | GPR7 antag | CHO parental Ca | OX1R antag-2 | TAAR1 agonist | GPR7 antag cf | MCHR1 antag
COc1ccc(CC(N)c2csc(Nc3ccc(C(C)=O)cc3)n2)cc1 (stereo unspecified) | / | -4 | / | / | / | 19 | / | /
Nc1c(C(=O)NCc2ccc3c(c2)OCO3)c2nc3ccccc3nc2n1CCCN1CCOCC1 | 16 | 42 | 23* | 33* | 37 | 21 | 49* | 51*
NS(=O)(=O)c1ccc(CNC(=S)NCc2ccc(F)cc2)cc1 | 1 | 0 | 13 | 3 | 4 | 3 | / | /
COc1ccc(-c2nnn(CC(=O)NCc3ccc4c(c3)OCO4)n2)cc1OC | 21 | 10 | 22* | -18 | -19 | 4 | 0 | 2
CN(C)CCCN(C(=O)c1cc(-c2cccs2)nc2ccccc12)c1nc2ccc(F)cc2s1 | 14 | 42 | 30* | 14 | 15 | 19 | 58* | 58*
CCN(CC)CCNC(=O)c1ccc(NC(=O)c2cn(-c3ccccc3)nc2-c2cccs2)cc1 | 25 | 24 | 22* | 18 | -2 | 11 | 35* | 45*
Cc1c(-c2ccccc2)nnn1-c1ccc(F)c(Cl)c1 | / | -15 | / | / | / | 1 | / | /
CCCNC(=O)c1ccccc1NC(=O)Cc1ccc(OC)c(S(=O)(=O)N2CCOCC2)c1 | 5 | 9 | / | -4 | -24 | 0 | / | /
NS(=O)(=O)c1ccc(CCNC(=O)CSc2ccccc2)cc1 | 16 | 17 | 1 | 10 | 6 | -1 | / | /
CCN(CC)S(=O)(=O)c1ccc(NC(=O)COc2nc3ccccc3nc2N2CCOCC2)cc1 | 6 | -24 | 24* | -7 | -23 | 2 | 4 | 7
CC(=O)c1ccc2c(c1)N(Cc1ccccc1Cl)C(=O)C(C)S2 (stereo unspecified) | / | -24 | / | / | / | 1 | / | /
Cc1noc(C)c1NC(=O)N(C)C[C@H]1OCc2cn(nn2)CCCC(=O)N([C@H](C)CO)C[C@@H]1C | / | -1 | / | / | / | 1 | / | /
COc1ccc(C(=O)Nc2cc(-c3ccccc3)nn2-c2ccccc2F)cc1 | 17 | -15 | / | -11 | -22 | 3 | / | /
O=C(N=Nc1c(O)[nH]c2ccccc12)c1cc(-c2cccs2)[nH]n1 | 66* | 32 | 29* | -3 | 9 | 6 | -6 | 29*
CN(C(=O)COc1cc(=O)n(C)c2ccccc12)c1cccc(Cl)c1 | 19 | -17 | 13 | -5 | -16 | -1 | / | /
